Assay results as given in ChEMBL document CHEMBL1153564 (Antimicrob Agents Chemother, 2008).
Values after ≈ are worked out from the molar mass of the structure shown. Active and inactive are the calls of the source. The rule behind the calls is not given here. Starred links: 1 amine or outer side, 2 acyl side, 3 side chain; linkers in the order of their positions; H or OH if unused. Positions of bridges follow the written chain, without caps; N, C: chain ends. Non-standard residues stand in square brackets, D forms with d. Residues, ends and D or L forms follow the SMILES beside them. *: point of attachment. pTerphenylCO(4''-OnC5H11) = CCCCCOc1ccc(-c2ccc(-c3ccc(C(=O)*)cc3)cc2)cc1; Orn(4R-OH,5R-OH) = O=C([C@H](C[C@@H](O)[C@@H](O)N[*:3])N[*:1])[*:2]; hTyr(3S-OH,4S-OH) = N[C@H](C(=O)O)[C@H](O)[C@@H](O)c1ccc(O)cc1; Pro(3S-OH,4S-Me) = C[C@H]1CN[C@H](C(=O)O)[C@H]1O; Hyp = O=C(O)[C@@H]1C[C@@H](O)CN1

Legend:
[1] = system: Candida albicans; experiment: Antifungal activity against Candida albicans K-1 infected in neutropenic ICR/Swiss mouse candidiasis model assessed as dose required to maintain […] of 3.81 +/- 0.33 log10CFU per kidney administered intraperitoneally every 24 hrs up to 4 days measured per 24 hrs; type: functional
Method in brief: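 Neutropenic mice (cyclophosphamide sc 150 mg/kg day −4, 100 mg/kg day −1 and day +2) infected iv via tail vein, 2 h before therapy. Drug given ip in 0.2 ml, diluted from DMSO stock in 0.9% NaCl, q24h for 4 days over five dose levels (0.078–20 mg/kg/24 h), 3 mice per regimen. Kidney CFU on SDA. Static dose taken from a sigmoid Emax (Hill) fit.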

[2] = system: Nakaseomyces glabratus; experiment: Antifungal activity against Candida glabrata 5376 infected in neutropenic ICR/Swiss mouse candidiasis model assessed as dose required to maintain […] burden of 1.83 +/- 0.54 log10CFU per kidney administered intraperitoneally every 24 hrs up to 4 days measured per 24 hrs; type: functional
[3] = system: Nakaseomyces glabratus; experiment: Antifungal activity against Candida glabrata 5376 infected in neutropenic ICR/Swiss mouse candidiasis model assessed as reduction of […] in kidney at 1.25 mg/kg, ip administered 2 hrs postinfection as single dose measured within 1 to 4 hrs post dosing by time-kill assay; type: functional, organism-based; parameters: dose 1.25 mg/kg
Method in brief: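 Neutropenic mice given a single ip dose (1.25, 5 or 20 mg/kg) 2 h after tail-vein infection. Kidneys from 3 mice per time point collected nine times over 96 h. Homogenates serially diluted 1:10 and plated on SDA, 24 h at 35°C. Detection limit 100 CFU/ml.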

[4] = system: Candida albicans; experiment: Antifungal activity against Candida albicans K-1 infected in neutropenic ICR/Swiss mouse candidiasis model assessed as prolongation of fungal growth suppression at 5 mg/kg, ip administered 2 hrs postinfection as single dose by time-kill assay; type: functional; conditions: route intraperitoneal
Method in brief: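 Single ip dose (20, 5 or 1.25 mg/kg) given 2 h after iv infection of neutropenic mice with K-1. Three treated and three control mice were sampled at intervals over 96 h for kidney CFU. PAFE is the time for treated burden to rise 1 log10 after serum levels fall below MIC, minus the same time in controls. Free drug was taken as 1%.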

[5] = system: Serum; experiment: Fraction unbound in Candida albicans K-1 infected neutropenic ICR/Swiss mouse serum at 1.25 mg/kg, ip administered 2 hrs postinfection as single dose; type: ADME, organism-based; parameters: dose 1.25 mg/kg, route intraperitoneal; conditions: in vivo
[6] = system: Candida albicans; experiment: Antifungal activity against Candida albicans K-1 infected in neutropenic ICR/Swiss mouse candidiasis model assessed as dose required to maintain […] of 3.90 +/- 0.15 log10CFU per kidney administered intraperitoneally every 16 hrs up to 4 days measured per 96 hrs; type: functional
Method in brief: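 Neutropenic mice were infected iv with C. albicans K-1 2 h before therapy. Total doses of 1.25, 5, 20, 80 and 320 mg/kg/96 h were split into 1, 2, 4 or 6 ip doses (q96h, q48h, q24h, q16h), three mice per regimen. Effect is the log10 CFU/kidney relative to untreated controls at 96 h. Static and 1-log doses were taken from a Hill model fit.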

[7] = system: Nakaseomyces glabratus; experiment: Antifungal activity against Candida glabrata 32930 infected in neutropenic ICR/Swiss mouse candidiasis model assessed as dose required for 1-log10 reduction in […] per kidney administered intraperitoneally every 24 hrs up to 4 days measured per 24 hrs; type: functional
Method in brief: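 Neutropenic mice (cyclophosphamide sc on days −4, −1 and +2) were infected iv 2 h before therapy. Five total doses from 0.078 to 20 mg/kg/24 h were given ip q24h for 4 days, three mice per regimen. Kidney CFU were measured at the end of therapy. Static and 1-log-kill doses were derived from a Hill sigmoid dose-effect fit.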

[8] = system: Nakaseomyces glabratus; experiment: Antifungal activity against Candida glabrata 5376 infected in neutropenic ICR/Swiss mouse candidiasis model assessed as dose required for 1-log10 reduction in […] per kidney administered intraperitoneally every 24 hrs up to 4 days measured per 24 hrs; type: functional
Method in brief: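 Neutropenic mouse disseminated candidiasis, with i.p. therapy starting 2 h after i.v. infection. Five total doses of 0.078–20 mg/kg/24 h were given q24h for 4 days, three mice per dose. Kidney CFU were counted at the end and compared with untreated controls. The dose giving a 1 log10 CFU/kidney reduction was derived from the sigmoid Hill dose–effect model.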

[9] = system: Candida albicans; experiment: Antifungal activity against Candida albicans 98-17 assessed as partial growth inhibition after 24 hrs by CLSI end point method; type: functional; conditions: 98-17, 24 h
Method in brief: (§1)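 CLSI M27-A2 broth dilution. Two end points read against the drug-free control well: partial inhibition (CLSI end point) and complete inhibition. Run in duplicate on four separate occasions; value is the mean. Drug stock in DMSO, diluted in 0.9% NaCl.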

[10] = system: Candida albicans; experiment: Antifungal activity against Candida albicans 98-210 assessed as partial growth inhibition after 24 hrs by CLSI end point method; type: functional; conditions: 98-210, 24 h; method in brief: as §1
[11] = system: Nakaseomyces glabratus; experiment: Antifungal activity against Candida glabrata 570 assessed as complete growth inhibition after 24 hrs by CLSI end point method; type: functional; conditions: Nakaseomyces glabratus, 570, 24 h
Method in brief: (§2)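 Two end points were read against the drug-free control well: partial growth inhibition (the CLSI end point) and complete inhibition. Run in duplicate on four separate occasions; the value is the mean. Drug stock was made in DMSO and diluted in 0.9% NaCl.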

[12] = Steady state AUC in human at 100 mg/day; type: ADME, organism-based; conditions: in vivo
[13] = system: Nakaseomyces glabratus; experiment: Antifungal activity against Candida glabrata after 24 hrs by broth microdilution method; type: functional; method in brief: as §2
[14] = system: Candida albicans; experiment: Antifungal activity against Candida albicans 580 infected in neutropenic ICR/Swiss mouse candidiasis model assessed as fungal count per kidney administered 2 hrs postinfection measured up to 48 hrs; type: functional
Method in brief: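 Untreated neutropenic mice infected via the tail vein (inoculum about 6.1 log10 CFU/ml, 0.1 ml). Growth is the rise in kidney CFU over 48 h. Kidneys were homogenised, serially diluted 1:10 and plated on SDA for 24 h at 35°C. Mean of three mice.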

[15] = AUC (0 to infinity) in serum of neutropenic ICR/Swiss mouse candidiasis model at 5 mg/kg, ip by reverse-phase high-pressure liquid chromatography; type: ADME, organism-based; parameters: time infinity, dose 5 mg/kg, route intraperitoneal
Method in brief: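 Single ip dose in 0.2 ml to infected neutropenic mice. Serum from groups of three isoflurane-anaesthetised mice at 1, 4, 8, 12, 24 and 48 h, stored −80°C. Drug measured by reverse-phase HPLC with fluorescence detection against loratadine internal standard (calibration 10–50,000 ng/ml). Noncompartmental analysis; AUC by trapezoidal rule.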

[16] = Elimination half life in serum of neutropenic ICR/Swiss mouse candidiasis model at 5 mg/kg, ip by reverse-phase high-pressure liquid chromatography; type: ADME, organism-based; parameters: dose 5 mg/kg, route intraperitoneal; conditions: read-out: beta t1/2 (converted)
Method in brief: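 Infected neutropenic ICR/Swiss mice given single ip doses (5, 20 or 80 mg/kg; 0.2 ml); serum from three isoflurane-anaesthetised mice at 1, 4, 8, 12, 24 and 48 h, stored at −80°C, assayed by reverse-phase HPLC with fluorescence detection, loratadine internal standard, linear 10–50,000 ng/ml. Noncompartmental analysis; half-life by nonlinear least squares.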

[17] = Protein binding in Candida albicans K-1 infected neutropenic ICR/Swiss mouse serum after 30 mins by arithmetic dilution method; type: ADME, organism-based; conditions: read-out: PB (converted)

CCCCCOc1ccc(-c2ccc(-c3ccc(C(=O)N[C@H]4C[C@@H](O)[C@@H](O)NC(=O)[C@@H]5[C@@H](O)[C@@H](C)CN5C(=O)[C@H]([C@@H](C)O)NC(=O)[C@H]([C@H](O)[C@@H](O)c5ccc(O)cc5)NC(=O)[C@@H]5C[C@@H](O)CN5C(=O)[C@H]([C@@H](C)O)NC4=O)cc3)cc2)cc1 [ANIDULAFUNGIN] ({pTerphenylCO(4''-OnC5H11)}-[Orn(4R-OH,5R-OH)]T[Hyp][hTyr(3S-OH,4S-OH)]T[Pro(3S-OH,4S-Me)]; lactam 1-C)
Activity [1]: 1.25 mg/kg
Activity [2]: 6.8 mg/kg
Activity [3]: Active
Activity [4]: >96 h
Fu [5]: 1%
Activity [6]: 16.5 mg/kg
Activity [7]: 3.31 mg/kg
Activity [8]: 7.5 mg/kg
MIC [9]: 0.03 µg/mL (≈ 0.0263 µM)
MIC [10]: 0.015 µg/mL (≈ 0.0132 µM)
MIC [11]: 0.12 µg/mL (≈ 0.105 µM)
AUC [12]: 112 µg·h/mL
MIC90 [13]: 0.12 µg/mL (≈ 0.105 µM)
log10cfu [14]: 3.4
AUC(0-inf) [15]: 96 µg·h/mL
half-life [16]: 14.8 h
fraction unbound at 0.5 h [17]: 0.2
